Measured values from ChEMBL document CHEMBL3286203, “Reactive oxygen species (ROS) inducible DNA cross-linking agents and their effect on cancer cells and normal lymphocytes” (J Med Chem, 2014).
Calls of active or inactive are those of the source. No cut-off for these calls is given here.

Tests used:
SNB-19 = experiment: Cytotoxicity against human SNB19 cells assessed as growth inhibition at 10 uM after 48 hrs by SRB assay; assay type: functional, cell-based
Method in brief: (§1)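 NCI-60 DTP human tumour line screen. Cells grown in RPMI 1640 with 5% fetal bovine serum and 2 mM L-glutamine, plated at 5000–40 000 cells/well according to doubling time. Single dose of 10 μM for 48 h at 37 °C, 5% CO2, 95% air, 100% humidity, two plates per line. Read-out is growth percent.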

LOX IMVI = experiment: Cytotoxicity against human LOXIMVI cells assessed as growth inhibition at 10 uM after 48 hrs by SRB assay; assay type: functional, cell-based
Method in brief: (§2)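 NCI DTP 60-cell-line screen run at the NCI. Cells were grown in RPMI 1640 with 5% FBS and 2 mM L-glutamine. They were seeded at 5000–40 000 cells/well depending on doubling time and grown in two plates per line. Each was exposed to a single 10 μM dose for 48 h at 37 °C, 5% CO2, 95% air, 100% humidity. Read-out was percent growth.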

M14 = experiment: Cytotoxicity against human M14 cells assessed as growth inhibition at 10 uM after 48 hrs by SRB assay; assay type: functional, cell-based; method in brief: as §2
SK-MEL-2 = experiment: Cytotoxicity against human SK-MEL-2 cells assessed as growth inhibition at 10 uM after 48 hrs by SRB assay; assay type: functional, cell-based
Method in brief: (§3)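 Single-dose screen run by the NCI Developmental Therapeutics Program (NCI-60). Cells were grown in RPMI 1640 with 5% fetal bovine serum and 2 mM L-glutamine. They were plated at 5000–40 000 cells/well, depending on doubling time. Each line was run in two plates and exposed to 10 μM drug for 48 h at 37 °C, 5% CO2, 100% humidity. Read-out was growth percent.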

UACC-257 = experiment: Cytotoxicity against human UACC257 cells assessed as growth inhibition at 10 uM after 48 hrs by SRB assay; assay type: functional, cell-based; method in brief: as §1
UACC-62 = experiment: Cytotoxicity against human UACC62 cells assessed as growth inhibition at 10 uM after 48 hrs by SRB assay; assay type: functional, cell-based; method in brief: as §1
OVCAR-5 = experiment: Cytotoxicity against human OVCAR5 cells assessed as growth inhibition at 10 uM after 48 hrs by SRB assay; assay type: functional, cell-based; method in brief: as §3
OVCAR-8 = experiment: Cytotoxicity against human OVCAR8 cells assessed as growth inhibition at 10 uM after 48 hrs by SRB assay; assay type: functional, cell-based; method in brief: as §3
786-0 = experiment: Cytotoxicity against human 786-0 cells assessed as growth inhibition at 10 uM after 48 hrs by SRB assay; assay type: functional, cell-based; method in brief: as §2
ACHN = experiment: Cytotoxicity against human ACHN cells assessed as growth inhibition at 10 uM after 48 hrs by SRB assay; assay type: functional, cell-based; method in brief: as §2
SN12C = experiment: Cytotoxicity against human SN12C cells assessed as growth inhibition at 10 uM after 48 hrs by SRB assay; assay type: functional, cell-based; method in brief: as §1
PC-3 = experiment: Cytotoxicity against human PC3 cells assessed as growth inhibition at 10 uM after 48 hrs by SRB assay; assay type: functional, cell-based; method in brief: as §3
DU-145 = experiment: Cytotoxicity against human DU145 cells assessed as growth inhibition at 10 uM after 48 hrs by SRB assay; assay type: functional, cell-based; method in brief: as §2
Hs-578T = experiment: Cytotoxicity against human Hs578T cells assessed as growth inhibition at 10 uM after 48 hrs by SRB assay; assay type: functional, cell-based; method in brief: as §2
BT-549 = experiment: Cytotoxicity against human BT549 cells assessed as growth inhibition at 10 uM after 48 hrs by SRB assay; assay type: functional, cell-based; method in brief: as §2
MDA-MB-468 [1] = experiment: Cytotoxicity against human MDA-MB-468 cells assessed as growth inhibition at 10 uM after 48 hrs by SRB assay; assay type: functional, cell-based; method in brief: as §3
[2] = Cytotoxicity against human HCT15 cells after 48 hrs by SRB assay; assay type: functional; details: HCT-15, 48 h
Method in brief: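 GI50 was determined in the NCI Developmental Therapeutics Program in vitro 60-line cancer screen. Tumour lines were maintained in RPMI 1640 containing 5% FBS and 2 mM L-glutamine. Cells were inoculated at 5000–40 000 cells/well according to each line's doubling time before drug exposure.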

SK-OV-3 = experiment: Cytotoxicity against human SKOV3 cells after 48 hrs by SRB assay; assay type: functional; details: SK-OV-3, 48 h
Method in brief: (§4)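 GI50 from the NCI Developmental Therapeutics Program in vitro human tumor cell screen. Cell lines were maintained in RPMI 1640 with 5% fetal bovine serum and 2 mM L-glutamine. They were seeded at 5000–40 000 cells/well, depending on each line's doubling time, then exposed to drug for 48 h at 37 °C, 5% CO2.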

TK-10 = experiment: Cytotoxicity against human TK10 cells after 48 hrs by SRB assay; assay type: functional; details: TK-10, 48 h
Method in brief: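 GI50 from the NCI-60 DTP human tumour line screen. Lines grown in RPMI 1640 with 5% fetal bovine serum and 2 mM L-glutamine, plated at 5000–40 000 cells/well according to doubling time. Incubated 48 h at 37 °C, 5% CO2.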

MDA-MB-468 [3] = experiment: Cytotoxicity against human MDA-MB-468 cells after 48 hrs by SRB assay; assay type: functional; details: MDA-MB-468, 48 h; method in brief: as §4
HOP-92 = experiment: Cytotoxicity against human HOP92 cells assessed as growth inhibition at 10 uM after 48 hrs by SRB assay; assay type: functional, cell-based; method in brief: as §2
NCI-H23 = experiment: Cytotoxicity against human NCI-H23 cells assessed as growth inhibition at 10 uM after 48 hrs by SRB assay; assay type: functional, cell-based; method in brief: as §3
NCI-H522 = experiment: Cytotoxicity against human NCI-H522 cells assessed as growth inhibition at 10 uM after 48 hrs by SRB assay; assay type: functional, cell-based; method in brief: as §3
HCC 2998 = experiment: Cytotoxicity against human HCC2998 cells assessed as growth inhibition at 10 uM after 48 hrs by SRB assay; assay type: functional, cell-based; method in brief: as §2
HCT-15 = experiment: Cytotoxicity against human HCT15 cells assessed as growth inhibition at 10 uM after 48 hrs by SRB assay; assay type: functional, cell-based; method in brief: as §2
HT-29 = experiment: Cytotoxicity against human HT-29 cells assessed as growth inhibition at 10 uM after 48 hrs by SRB assay; assay type: functional, cell-based; method in brief: as §2
SF-268 = experiment: Cytotoxicity against human SF268 cells assessed as growth inhibition at 10 uM after 48 hrs by SRB assay; assay type: functional, cell-based; method in brief: as §3
[4] = Induction of [32P]-labeled 49-mer oligonucleotide duplex DNA 12 interstrand cross-linking (unknown origin) at purine nucleotide site using compound radiolabeled at 5' of 12b in phosphate buffer at pH 7 at 90 degC after 30 mins by PAGE
[5] = Induction of [32P]-labeled 49-mer oligonucleotide duplex DNA 12 interstrand cross-linking (unknown origin) at purine nucleotide site using compound radiolabeled at 5' of 12a at 90 deg C after 30 mins by PAGE in presence of piperidine
Method in brief: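 Cross-linked duplex, with strand 12a 32P-labelled at the 5′ end, heated at 90 °C either in phosphate buffer pH 7.0 or in 1.0 M piperidine. Cleavage sites were assigned by denaturing PAGE against G + A sequencing and Fe·EDTA markers.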

A549 = experiment: Cytotoxicity against human A549 cells assessed as growth inhibition at 10 uM after 48 hrs by SRB assay; assay type: functional, cell-based; method in brief: as §2
K562 = experiment: Cytotoxicity against human K562 cells assessed as growth inhibition at 10 uM after 48 hrs by SRB assay; assay type: functional, cell-based; method in brief: as §2
CCRF-CEM = experiment: Cytotoxicity against human CCRF-CEM cells assessed as growth inhibition at 10 uM after 48 hrs by SRB assay; assay type: functional, cell-based; method in brief: as §2

| Structure (SMILES) | growth inhibition (GI) (SNB-19) | growth inhibition (GI) (LOX IMVI) | growth inhibition (GI) (M14) | growth inhibition (GI) (SK-MEL-2) | growth inhibition (GI) (UACC-257) | growth inhibition (GI) (UACC-62) | growth inhibition (GI) (OVCAR-5) | growth inhibition (GI) (OVCAR-8) | growth inhibition (GI) (786-0) | growth inhibition (GI) (ACHN) | growth inhibition (GI) (SN12C) | growth inhibition (GI) (PC-3) | growth inhibition (GI) (DU-145) | growth inhibition (GI) (Hs-578T) | growth inhibition (GI) (BT-549) | growth inhibition (GI) (MDA-MB-468 [1]) | growth inhibition (GI) (HOP-92) | growth inhibition (GI) (NCI-H23) | growth inhibition (GI) (NCI-H522) | growth inhibition (GI) (HCC 2998) | also measured |
| --- | --- | --- | --- | --- | --- | --- | --- | --- | --- | --- | --- | --- | --- | --- | --- | --- | --- | --- | --- | --- | --- |
| CC1(C)OB(c2ccc(N(CCCl)CCCl)cc2)OC1(C)C | Active | Active | Active | Active | Active | Active | Active | Active | Active | Active | Active | Active | Active | Active | Active | Active | Active | Active | Active | Active | GI50 [2]: 13.2 µM; GI50 (SK-OV-3): 8.03 µM; GI50 (TK-10): 16.7 µM; GI50 (MDA-MB-468 [3]): 1.6 µM; growth inhibition (GI) (HCT-15): Active; growth inhibition (GI) (HT-29): Active; growth inhibition (GI) (SF-268): Active; Activity [4]: Active; Activity [5]: Active; growth inhibition (GI) (A549): Active; growth inhibition (GI) (K562): Active; growth inhibition (GI) (CCRF-CEM): Active |
| CC1(C)OB(c2ccc(N(CCBr)CCBr)cc2)OC1(C)C | Active | Active | Active | Active | Active | Active | Active | Active | Active | Active | Active | Active | Active | Active | Active | Active | Active | Active | Active | Active | growth inhibition (GI) (HCT-15): Active; growth inhibition (GI) (HT-29): Active; growth inhibition (GI) (SF-268): Active; Activity [4]: Active; Activity [5]: Active; growth inhibition (GI) (A549): Active; growth inhibition (GI) (K562): Active; growth inhibition (GI) (CCRF-CEM): Active |
